Results: article PMC12363949 (bioRxiv, 2025)
pIC50: −log10 of the molar value.

Legend:
Pf20S β1 = Pf20S β1 (Plasmodium falciparum, UniProt Q8I0U7+Q8I6T3); assay: Pf20S β1 subunit activity/inhibition assay, fluorogenic substrate Ac-nPnD-amc; format: biochemical
Pf20S β5 subunit = assay: Gel-based competition with activity-based probe Me4BodipyFL-Ahx3Leu3VS, β5 band; format: biochemical, Plasmodium falciparum; settings: preincubation of recombinant Pf20S with inhibitor before probe; denaturing gel
Procedure, shortened: (§1)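 Baculovirus-expressed Pf20S from Sf9 cells, purified by Streptactin affinity and size exclusion, preincubated with test compound. Then 2 μM Me4BodipyFL-Ahx3Leu3VS added, 16 h at room temperature. Samples heated 5 min at 99°C in LDS buffer with 250 μM DTT, run on 12% Bis-Tris gel in MOPS SDS buffer at 120 V. Imaged at 470 nm excitation / 530 nm emission; bands quantified densitometrically.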

Pf20S β2 subunit = assay: Gel-based competition with activity-based probe Me4BodipyFL-Ahx3Leu3VS, β2 band; format: biochemical, Plasmodium falciparum; settings: preincubation of recombinant Pf20S with inhibitor before probe; denaturing gel
Procedure, shortened: as §1

c20S β2 = c20S β2 (Homo sapiens, UniProt P49720+Q99436); assay: Human c20S β2 inhibition assay, fluorogenic substrate Z-VLR-amc; format: biochemical
Pf20S β2 = Pf20S β2 (Plasmodium falciparum, UniProt Q8I261+Q8I6T3); assay: Pf20S β2 subunit activity/inhibition assay, fluorogenic substrate Z-VLR-amc; format: biochemical
Pf20S β5 = Pf20S β5 (Plasmodium falciparum, UniProt A0A5K1K7U1+Q8IJT1); assay: Pf20S β5 subunit activity/inhibition assay, fluorogenic substrate Ac-FNKL-amc; format: biochemical; settings: 200 nM PA28α
[1] = target: incorrectly assembled half-Pf20S (immature half proteasome with Ump1) (Plasmodium falciparum) (UniProt Q8I6T3); assay: cryo-EM structure

Pf20S β1, sequence (Q8I0U7 31-282): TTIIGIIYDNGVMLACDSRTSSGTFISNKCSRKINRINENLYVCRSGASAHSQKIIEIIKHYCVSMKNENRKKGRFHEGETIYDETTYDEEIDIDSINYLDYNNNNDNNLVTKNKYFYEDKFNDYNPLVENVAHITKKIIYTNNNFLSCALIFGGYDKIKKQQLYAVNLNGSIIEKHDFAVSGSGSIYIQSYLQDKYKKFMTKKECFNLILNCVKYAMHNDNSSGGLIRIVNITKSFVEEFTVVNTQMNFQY
Pf20S β1, sequence (Q8I6T3 42-270): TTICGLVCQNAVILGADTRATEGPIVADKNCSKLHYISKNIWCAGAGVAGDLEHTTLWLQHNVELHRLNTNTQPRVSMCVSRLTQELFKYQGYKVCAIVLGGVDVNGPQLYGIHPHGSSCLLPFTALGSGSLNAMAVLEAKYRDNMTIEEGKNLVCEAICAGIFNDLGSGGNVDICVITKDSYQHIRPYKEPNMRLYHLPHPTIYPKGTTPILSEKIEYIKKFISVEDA
Pf20S β1, sequence (Q06323 whole entry partner): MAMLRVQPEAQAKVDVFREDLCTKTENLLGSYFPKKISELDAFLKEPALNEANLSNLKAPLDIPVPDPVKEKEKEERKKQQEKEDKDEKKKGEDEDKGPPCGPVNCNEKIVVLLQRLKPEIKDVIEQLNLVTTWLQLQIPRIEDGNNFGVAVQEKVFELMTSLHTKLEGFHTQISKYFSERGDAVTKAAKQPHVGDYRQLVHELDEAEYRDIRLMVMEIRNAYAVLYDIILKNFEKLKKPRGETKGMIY
Pf20S β2, sequence (Q8I6T3 42-270): as the sequence (Q8I6T3 42-270) above
Pf20S β2, sequence (Q8I261 1-218): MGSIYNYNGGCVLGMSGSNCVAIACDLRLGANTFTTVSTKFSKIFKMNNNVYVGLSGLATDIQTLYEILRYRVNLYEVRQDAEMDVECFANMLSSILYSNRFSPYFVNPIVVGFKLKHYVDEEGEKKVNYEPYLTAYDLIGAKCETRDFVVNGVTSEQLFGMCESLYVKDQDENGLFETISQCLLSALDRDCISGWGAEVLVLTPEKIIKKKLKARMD
Pf20S β2, sequence (Q06323 whole entry partner): as the sequence (Q06323 whole entry partner) above
Pf20S β5, sequence (Q8IJT1 61-271): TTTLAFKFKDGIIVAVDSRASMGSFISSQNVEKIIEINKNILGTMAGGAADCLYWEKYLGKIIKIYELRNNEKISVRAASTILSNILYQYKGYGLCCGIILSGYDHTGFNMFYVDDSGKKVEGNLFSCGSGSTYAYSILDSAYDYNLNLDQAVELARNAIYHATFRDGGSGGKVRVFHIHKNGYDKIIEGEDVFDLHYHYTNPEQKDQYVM
Pf20S β5, sequence (A0A5K1K7U1 29-240): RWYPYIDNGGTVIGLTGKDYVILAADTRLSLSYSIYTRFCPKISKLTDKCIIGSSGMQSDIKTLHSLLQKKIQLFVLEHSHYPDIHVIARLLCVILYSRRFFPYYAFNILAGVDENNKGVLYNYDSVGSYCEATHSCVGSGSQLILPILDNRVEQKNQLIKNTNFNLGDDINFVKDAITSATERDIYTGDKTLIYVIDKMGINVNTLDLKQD
Pf20S β5, sequence (Q06323 whole entry partner): as the sequence (Q06323 whole entry partner) above

C[C@@]12OC(=O)[C@]1([C@@H](O)[C@@H]1C=CCCC1)NC(=O)[C@@H]2CCCl [Marizomib]
inhibition of Pf20S-mediated cleavage of Ac-nPnD-amc (β1 activity) (Pf20S β1; time-course, Fig. 3b): inhibited
effect on probe labeling of β5 (lower, 23 kDa) band (Pf20S β5 subunit): eliminated the labeling of both bands
effect on probe labeling of β2 (upper, 25 kDa) band (Pf20S β2 subunit): eliminated the labeling of both bands
pIC50 (c20S β2): ~6.52

Ac-Phe-Arg-Ser-Arg-epoxyketone [FRSR-ek]
inhibition of Pf20S activity with Z-VLR-amc (β2 substrate) (Pf20S β2; Fig. S4): effectively inhibited

PA28α: human proteasome activator subunit 1 alpha, produced recombinantly in E. coli
increase of Pf20S β1 subunit activity (Pf20S β1; 200 nM PA28α, Ac-nPnD-amc): 4 fold
increase of Pf20S β5 subunit activity (Pf20S β5): 8 fold
increase of Pf20S β2 subunit activity (Pf20S β2; 200 nM PA28α, Z-VLR-amc): 2 fold

incorrectly assembled half-Pf20S (immature half proteasome with Ump1) (from UniProt Q8I6T3 1-270; Q8IJT1 1-271; Q7K6A9 1-265) (complex)
stoichiometry N [1]: 2
